Columns and labels:
RPMI-8226 [1] = test: In vitro inhibition of tumor cell growth in the human myeloma 8226/ADR system.; type: functional, cell-based
In short: (§1)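 Cells trypsinized, seeded at 7500 cells/well, attached overnight. Serially diluted agent added to quadruplicate cultures; 24 h at 37 °C, 5% CO2, with [3H]thymidine 0.5 μCi/well during the last 4 h. Incorporation counted by scintillation; percent of media-only control from mean CPM. IC50 by linear forecast on a percent control vs log concentration plot.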

MCF7 [2] = test: In vitro inhibition of tumor cell growth in the human mammary tumor MCF-7 system; type: functional, cell-based; in short: as §1
MCF7 [3] = test: In vitro inhibition of tumor cell growth in the human mammary carcinoma MCF-7/ADR system.; type: functional, cell-based; in short: as §1
RPMI-8226 [4] = test: In vitro inhibition of tumor cell growth in the human myeloma 8226 system.; type: functional, cell-based; in short: as §1
Homo sapiens [5] = organism: Homo sapiens; test: Compound was tested in vitro for activity in a human tumor cloning system at 50 ug/mL concentration after continuous exposure time; type: functional
In short: (§2)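 Human tumor cloning assay on single-cell suspensions from patient solid tumors and effusions. Drug from DMSO stock was mixed into 0.3% agar CMRL 1066 with the cells, at 5×10^5 cells/mL over a feeder layer, and left for continuous exposure. Colonies (>50 cells) were counted around day 14 by inverted microscope. A run was evaluable with ≥20 control colonies and under 30% survival with 200 μg/mL vanadate.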

Homo sapiens [6] = organism: Homo sapiens; test: Compound was tested in vitro for activity in a human tumor cloning system at 5 ug/mL concentration after 1 hr exposure time; type: functional
In short: (§3)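 Human tumor cloning assay on single-cell suspensions from patient solid tumors and effusions. Cells were exposed for 1 h at 37 °C in McCoy's 5A with 10% heat-inactivated FCS, washed twice, then plated at 5×10^5 cells/mL in 0.3% agar CMRL 1066 over a feeder layer. Colonies (>50 cells) were counted around day 14. A run was evaluable with ≥20 control colonies and under 30% survival with 200 μg/mL vanadate.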

Homo sapiens [7] = organism: Homo sapiens; test: Tumor-specific activity against human gastric tumor type at 50 ug/mL concentration after 1 hr exposure time; Activity= no of responses/ no tested, 1/1; type: functional, Stomach
Homo sapiens [8] = organism: Homo sapiens; test: Tumor-specific activity against human lung, non-small cell tumor type at 50 ug/mL concentration after 1 hr exposure time; Activity= no of responses/ no of evaluable, […]; type: functional
Homo sapiens [9] = organism: Homo sapiens; test: Compound was tested in vitro for activity in a human tumor cloning system at 0.5 ug/mL concentration after 1 hr exposure time; type: functional; in short: as §3
Homo sapiens [10] = organism: Homo sapiens; test: Tumor-specific activity against human total tumor type at 0.5 ug/mL concentration after 1 hr exposure time; Activity= no of responses/ no tested, 2/5; type: functional
Homo sapiens [11] = organism: Homo sapiens; test: Compound was tested in vitro for activity in a human tumor cloning system at 0.5 ug/mL concentration after continuous exposure time; type: functional; in short: as §2
Homo sapiens [12] = organism: Homo sapiens; test: Tumor-specific activity against human total tumor type at 50 ug/mL concentration after 1 h exposure time; Activity= no of responses/ no tested, 5/5; type: functional
Homo sapiens [13] = organism: Homo sapiens; test: Tumor-specific activity against human ovary tumor type at 5 ug/mL concentration after 1 hr exposure time; Activity= no of responses/ no tested, 1/1; type: functional, Female gonad
Homo sapiens [14] = organism: Homo sapiens; test: Tumor-specific activity against human breast tumor type at 50 ug/mL concentration after 1 hr exposure time; Activity= no of responses/ no tested, […]; type: functional
Homo sapiens [15] = organism: Homo sapiens; test: Tumor-specific activity against human breast tumor type at 5 ug/mL concentration after 1 hr exposure time; Activity= no of responses/ no tested, […]; type: functional
Homo sapiens [16] = organism: Homo sapiens; test: Tumor-specific activity against human breast tumor type at 0.5 ug/mL concentration after 1 hr exposure time; Activity= no of responses/ no tested, 0/1; type: functional
Homo sapiens [17] = organism: Homo sapiens; test: Tumor-specific activity against human ovary tumor type at 50 ug/mL concentration after 1 hr exposure time; Activity= no of responses/ no tested, 1/1; type: functional, Female gonad
Homo sapiens [18] = organism: Homo sapiens; test: Tumor-specific activity against human ovary tumor type at 0.5 ug/mL concentration after 1 hr exposure time; Activity= no of responses/ no tested, 1/2; type: functional, Female gonad
Homo sapiens [19] = organism: Homo sapiens; test: Compound was tested in vitro for activity in a human tumor cloning system at 5 ug/mL concentration after continuous exposure time; type: functional; in short: as §2
Homo sapiens [20] = organism: Homo sapiens; test: Tumor-specific activity against human gastric tumor type at 0.5 ug/mL concentration after 1 hr exposure time; Activity= no of responses/ no tested, 1/1; type: functional, Stomach
Homo sapiens [21] = organism: Homo sapiens; test: Tumor-specific activity against human lung, non-small cell tumor type at 0.5 ug/mL concentration after 1 hr exposure time; Activity= no of responses/ no of evaluable, 0/1; type: functional
Homo sapiens [22] = organism: Homo sapiens; test: Compound was tested in vitro for activity in a human tumor cloning system at 50 ug/mL concentration after 1 hr exposure time; type: functional; in short: as §3
Homo sapiens [23] = organism: Homo sapiens; test: Tumor-specific activity against human total tumor type at 5 ug/mL concentration after 1 hr exposure time; Activity= no of responses/ no tested, 4/5
Homo sapiens [24] = organism: Homo sapiens; test: Tumor-specific activity against human gastric tumor type at 5 ug/mL concentration after 1 hr exposure time; Activity= no of responses/ no tested, 2/2; type: functional, Stomach
Homo sapiens [25] = organism: Homo sapiens; test: Tumor-specific activity against human colon tumor type at 0.5 ug/mL concentration after 1 hr exposure time; Activity= no of responses/ no tested,[…]; type: functional
Homo sapiens [26] = organism: Homo sapiens; test: Tumor-specific activity against human gastric tumor type at 0.5 ug/mL concentration after 1 hr exposure time; Activity= no of responses/ no tested,1/1; type: functional, Stomach
Homo sapiens [27] = organism: Homo sapiens; test: Tumor-specific activity against human gastric tumor type at 50 ug/mL concentration after 1 hr exposure time; Activity= no of responses/ no tested,1/1; type: functional, Stomach
Homo sapiens [28] = organism: Homo sapiens; test: Tumor-specific activity against human colon tumor type at 5 ug/mL concentration after 1 hr exposure time; Activity= no of responses/ no tested,4/5; type: functional
Homo sapiens [29] = organism: Homo sapiens; test: Tumor-specific activity against human ovary tumor type at 0.5 ug/mL concentration after 1 hr exposure time; Activity= no of responses/ no tested,2/2; type: functional, Female gonad
Homo sapiens [30] = organism: Homo sapiens; test: Tumor-specific activity against human breast tumor type at 5 ug/mL concentration after 1 hr exposure time; Activity= no of responses/ no tested,1/2; type: functional
Homo sapiens [31] = organism: Homo sapiens; test: Tumor-specific activity against human breast tumor type at 50 ug/mL concentration after 1 hr exposure time; Activity= no of responses/ no tested,1/2; type: functional
Homo sapiens [32] = organism: Homo sapiens; test: Tumor-specific activity against human colon tumor type at 50 ug/mL concentration after 1 hr exposure time; Activity= no of responses/ no tested,4/5; type: functional
Homo sapiens [33] = organism: Homo sapiens; test: Tumor-specific activity against human ovary tumor type at 50 ug/mL concentration after 1 hr exposure time; Activity= no of responses/ no tested,2/2; type: functional, Female gonad
Homo sapiens [34] = organism: Homo sapiens; test: Tumor-specific activity against human gastric tumor type at 5 ug/mL concentration after 1 hr exposure time; Activity= no of responses/ no tested,1/1; type: functional, Stomach
Homo sapiens [35] = organism: Homo sapiens; test: Tumor-specific activity against human ovary tumor type at 5 ug/mL concentration after 1 h exposure time; Activity= no of responses/ no tested,2/2; type: functional, Female gonad
Homo sapiens [36] = organism: Homo sapiens; test: Tumor-specific activity against human total tumor type at 50 ug/mL concentration after 1 hr exposure time; Activity= no of responses/ no tested,8/10; type: functional
Homo sapiens [37] = organism: Homo sapiens; test: Tumor-specific activity against human total tumor type at 5 ug/mL concentration after 1 hr exposure time; Activity= no of responses/ no tested,8/10; type: functional
Homo sapiens [38] = organism: Homo sapiens; test: Tumor-specific activity against human total tumor type at 0.5 ug/mL concentration after 1 hr exposure time; Activity= no of responses/ no tested,4/10; type: functional
Homo sapiens [39] = organism: Homo sapiens; test: Tumor-specific activity against human breast tumor type at 0.5 ug/mL concentration after 1 hr exposure time; Activity= no of responses/ no tested,0/2; type: functional

O=C1c2ccccc2C(=O)c2c(NCC(O)CNCc3ccccc3)ccc(NCC(O)CCl)c21 (centres undefined)
IC50 (RPMI-8226 [1]): 14300 nM | IC50 (MCF7 [2]): 8200 nM | IC50 (MCF7 [3]): 12400 nM | IC50 (RPMI-8226 [4]): 11100 nM

CCCNCC(O)CNc1ccc(NCC(O)CCl)c2c1C(=O)c1ccccc1C2=O (centres undefined)
IC50 (RPMI-8226 [1]): 12500 nM | IC50 (MCF7 [2]): 3450 nM | IC50 (MCF7 [3]): 8700 nM | IC50 (RPMI-8226 [4]): 9600 nM

CCN(CC)CC(O)CNc1ccc(NCC(O)CCl)c2c1C(=O)c1ccccc1C2=O (centres undefined)
IC50 (RPMI-8226 [1]): 70 nM | IC50 (MCF7 [2]): 430 nM | % responders at 50 µg/mL (Homo sapiens [5]): 100% | % responders at 5 µg/mL (Homo sapiens [6]): 80% | Activity (Homo sapiens [7]): 1 | Activity (Homo sapiens [8]): 1 | % responders at 0.5 µg/mL (Homo sapiens [9]): 40% | Activity (Homo sapiens [10]): 2 | % responders at 0.5 µg/mL (Homo sapiens [11]): 50% | Activity (Homo sapiens [12]): 5 | Activity (Homo sapiens [13]): 2 | Activity (Homo sapiens [14]): 1 | Activity (Homo sapiens [15]): 0 | Activity (Homo sapiens [16]): 0 | Activity (Homo sapiens [17]): 2 | IC50 (MCF7 [3]): 720 nM | Activity (Homo sapiens [18]): 1 | % responders at 5 µg/mL (Homo sapiens [19]): 100% | Activity (Homo sapiens [20]): 1 | IC50 (RPMI-8226 [4]): 210 nM | Activity (Homo sapiens [21]): 0 | % responders at 50 µg/mL (Homo sapiens [22]): 100% | Activity (Homo sapiens [23]): 4 | Activity (Homo sapiens [24]): 1

CCN(CC)CC(O)CNc1ccc(NCC2CO2)c2c1C(=O)c1ccccc1C2=O.O=C(O)/C=C/C(=O)O (centres undefined)
IC50 (RPMI-8226 [1]): 9 nM | Activity (Homo sapiens [25]): 1 | IC50 (MCF7 [2]): 40 nM | Activity (Homo sapiens [26]): 1 | % responders at 50 µg/mL (Homo sapiens [5]): 100% | Activity (Homo sapiens [27]): 1 | % responders at 5 µg/mL (Homo sapiens [6]): 80% | Activity (Homo sapiens [28]): 4 | Activity (Homo sapiens [29]): 2 | Activity (Homo sapiens [30]): 1 | Activity (Homo sapiens [31]): 1 | Activity (Homo sapiens [32]): 4 | Activity (Homo sapiens [33]): 2 | % responders at 0.5 µg/mL (Homo sapiens [9]): 40% | Activity (Homo sapiens [34]): 1 | % responders at 0.5 µg/mL (Homo sapiens [11]): 89% | Activity (Homo sapiens [35]): 2 | IC50 (MCF7 [3]): 20 nM | % responders at 5 µg/mL (Homo sapiens [19]): 89% | Activity (Homo sapiens [36]): 8 | IC50 (RPMI-8226 [4]): 10 nM | % responders at 50 µg/mL (Homo sapiens [22]): 80% | Activity (Homo sapiens [37]): 8 | Activity (Homo sapiens [38]): 4 | Activity (Homo sapiens [39]): 0

CCN(CC)CC(O)CNc1ccc(N)c2c1C(=O)c1ccccc1C2=O (centres undefined)
IC50 (MCF7 [2]): 6000 nM

COc1cccc2c1C(=O)c1c(O)c3c(c(O)c1C2=O)C[C@@](O)(C(=O)CO)C[C@@H]3O[C@H]1C[C@H](N)[C@H](O)[C@H](C)O1 [DOXORUBICIN]
IC50 (RPMI-8226 [1]): 560 nM | IC50 (RPMI-8226 [4]): 33 nM

O=C1c2c(O)ccc(O)c2C(=O)c2c(NCCNCCO)ccc(NCCNCCO)c21 [MITOXANTRONE]
IC50 (RPMI-8226 [1]): 180 nM | IC50 (MCF7 [2]): 5 nM | IC50 (MCF7 [3]): 4000 nM | IC50 (RPMI-8226 [4]): 30 nM
